The subject of data set [1] is Plasmodium falciparum. Kind of data set: Antiplasmodial activity after 48 hrs against Plasmodium falciparum 3D7 as Malstat LDH activity. In kind it is functional, organism-based. The note with it: for IC50: 3D7, 48 h. The method, boiled down: (§1)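 Synchronized ring-stage 3D7 plated at 1% parasitemia. Drugs tested at 1 nM to 100 μM, dissolved in DMSO or water; 0.5% DMSO was the negative control. Cultures kept 48, 72, 96 or 120 h, with medium changed at day 3. Viability read by Malstat parasite lactate dehydrogenase activity. IC50 reported as mean ± SEM.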

The subject of data set [2] is Plasmodium falciparum. Kind of data set: Antiplasmodial activity after 72 hrs against Plasmodium falciparum 3D7 as Malstat LDH activity. In kind it is functional, organism-based. The note with it: for IC50: 3D7, 72 h. The method, boiled down: as §1
In data set [3] the test system is Plasmodium falciparum. Kind of data set: Antiplasmodial activity after 96 hrs against Plasmodium falciparum 3D7 as Malstat LDH activity. It counts as functional, organism-based. The following applies: for IC50: 3D7, 96 h. The method, boiled down:
as §1

In data set [4] the test system is Plasmodium falciparum. Nature of the data set: Antiplasmodial activity after 120 hrs against Plasmodium falciparum 3D7 as Malstat LDH activity. The note with it: for IC50: 3D7, 120 h. It counts as functional, organism-based. The gist of the method:
as §1

Data set [5] concerns Plasmodium falciparum. Kind of data set: Antiplasmodial activity against Plasmodium falciparum 3D7 as early schizont maturation arrest at IC50 after 48-120 hrs by giemsa stain. It counts as functional, organism-based. The method, boiled down:
(§2)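 Synchronized 3D7 cultures exposed to drug at the 96-h IC50 over three life cycles, with 0.5% DMSO as untreated control. Giemsa smears were taken at 48, 72, 96 and 120 h, and developmental stages were counted at each time point.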

Data set [6] deals with Plasmodium falciparum. Nature of the data set: Relative activity against Plasmodium falciparum 3D7 as IC50 ratio after 48 and 96 hrs. It counts as functional.
The subject of data set [7] is Plasmodium falciparum. Kind of data set: Antiplasmodial activity against Plasmodium falciparum 3D7 assessed as multiple-nuclei schizont arrest at IC50 after 96 hrs by transmission electron microscopy. In kind it is functional, organism-based. The gist of the method: (§3)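 Cultures exposed to drug at the 96-h IC50 and collected after 96 h of treatment. Fixed in 1% glutaraldehyde and 4% paraformaldehyde in PBS, then processed for transmission electron microscopy to assess schizont stage and morphology. Untreated parasites served as comparison.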

Data set [8] relates to Plasmodium falciparum. Nature of the data set: Antiplasmodial activity against Plasmodium falciparum 3D7 as delayed first replication cycle at IC50 after 48-120 hrs by giemsa stain. It counts as functional. The gist of the method: as §2
Data set [9] can be described thus: Cmax in human at 12 mg/kg administered as single oral dose. It counts as ADME, organism-based. More on the design: dose 12 mg/kg, route oral. The note with it: in vivo.
Data set [10] deals with Plasmodium falciparum. Kind of data set: Antiplasmodial activity against Plasmodium falciparum 3D7 as late trophozoite to early schizont arrest at IC50 after 48-120 hrs by giemsa stain. It counts as functional, organism-based. The gist of the method:
as §2

The test system of data set [11] is Plasmodium falciparum. Kind of data set: Antiplasmodial activity against Plasmodium falciparum 3D7 as 2xnuclei schizont arrest at IC50 after 96 hrs by transmission electron microscopy. In kind it is functional, organism-based. The method, boiled down:
as §3

In data set [12] the test system is Plasmodium falciparum. Nature of the data set: Antiplasmodial activity as ED50 against parasite growth after 48 hrs for Plasmodium falciparum 3D7. It counts as functional, organism-based. The following applies: 3D7, 48 h. The gist of the method:
as §1

For data set [13], the system named is Plasmodium falciparum. Kind of data set: Antiplasmodial activity as ED50 against parasite growth after 96 hrs for Plasmodium falciparum 3D7. The following applies: 3D7, 96 h. In kind it is functional, organism-based. The gist of the method:
as §1

Data set [14] deals with Plasmodium falciparum. Nature of the data set: Antiplasmodial activity against Plasmodium falciparum 3D7 as delayed maturation in first replication and early second cycle arrest at IC50. In kind it is functional, organism-based. The gist of the method: as §2

Molecules are shown by their SMILES. In brackets after ≈: the same amount, converted by molar mass. Activity calls are given as the source filed them. No cut-off for these calls is given here.

Consider `CC(=O)NC[C@H]1CN(c2ccc(N3CCOCC3)c(F)c2)C(=O)O1`, for which the result in the data set on Plasmodium falciparum [1], in the data set on Plasmodium falciparum [2], in the data set on Plasmodium falciparum [3] and in the data set with Plasmodium falciparum [4] was inactive.
By IC50 is commonly meant the concentration at which inhibition is half-maximal. The low end stands for inhibition by little substance, the high end for a need for much substance. Turning to `CC[C@H]1OC(=O)[C@H](C)[C@@H](O[C@H]2C[C@@](C)(OC)[C@@H](O)[C@H](C)O2)[C@H](C)[C@@H](O[C@@H]2O[C@H](C)C[C@H](N(C)C)[C@H]2O)[C@](C)(O)C[C@@H](C)CN(C)[C@H](C)[C@@H](O)[C@]1(C)O` [AZITHROMYCIN], the IC50 in the data set on Plasmodium falciparum [1] is 9.04 µM; in the data set with Plasmodium falciparum [2], 4.57 µM; with Plasmodium falciparum [3] it was 0.94 µM; in the data set on Plasmodium falciparum [4] it was 0.41 µM. The result with Plasmodium falciparum [5] and in the data set with Plasmodium falciparum [7] was Active. Also, in the data set on Plasmodium falciparum [6], the “Ratio IC50” value is on record as 10.
`C[C@H]1c2cccc(O)c2C(=O)C2=C(O)[C@]3(O)C(=O)C(C(N)=O)=C(O)[C@@H](N(C)C)[C@@H]3[C@@H](O)[C@@H]21.O` [DOXYCYCLINE]: the IC50 in the data set with Plasmodium falciparum [1] is 5.42 µM; in the data set with Plasmodium falciparum [2], 1.49 µM; in the data set with Plasmodium falciparum [3], 0.72 µM; in the data set with Plasmodium falciparum [4] it was 0.12 µM. In addition, the outcome with Plasmodium falciparum [5] and in the data set with Plasmodium falciparum [7] was Active. In addition, the “Ratio IC50” value in the data set with Plasmodium falciparum [6] is 10.
For orientation: Cmax means the maximum level reached in the sampled fluid or tissue. With `CC[C@H]1OC(=O)[C@H](C)C(=O)[C@H](C)[C@@H](O[C@@H]2O[C@H](C)C[C@H](N(C)C)[C@H]2O)[C@](C)(OC)C[C@@H](C)C(=O)[C@H](C)[C@H]2N(CCCCn3cnc(-c4cccnc4)c3)C(=O)O[C@]12C` [TELITHROMYCIN], the IC50 in the data set with Plasmodium falciparum [1] is 8.08 µM; in the data set with Plasmodium falciparum [2], 1.04 µM; in the data set with Plasmodium falciparum [3], 0.28 µM; in the data set on Plasmodium falciparum [4] it was 0.44 µM; with Plasmodium falciparum [12], 6.56 µg/mL (≈ 8.08 µM); in the data set on Plasmodium falciparum [13] it was 0.23 µg/mL (≈ 0.283 µM). Further, in the data set with Plasmodium falciparum [8], the Activity was found to be 5 h. For the same compound, the Cmax in data set [9] was 1900 ng/mL. In addition, the outcome in the data set on Plasmodium falciparum [10], in the data set with Plasmodium falciparum [11] and with Plasmodium falciparum [14] was Active.
